Source: ChEMBL document CHEMBL4325842, “Design, synthesis, and biological evaluation of novel aminopyrimidinylisoindolines as AXL kinase inhibitors” (Bioorg Med Chem Lett, 2018)

Key:
OVCAR-3 = test: Antiproliferative activity against human OVCAR3 cells after 2 days by spectrophotometric analysis; type: functional; conditions: OVCAR-3, 48 h
Summary of the method: (§1)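 Cells from ATCC were kept in RPMI 1640 with 5% FBS. They were exposed to graded concentrations in DMSO/RPMI for 48 h at 37 C under 5% CO2, then fixed with 50% trichloroacetic acid. Cellular protein was read at 540 nm at time zero and at 48 h, with and without compound. TGI (100% growth inhibition) was taken from the concentration-response curve.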

[1] = target: T1, Tyrosine-protein kinase receptor UFO (Homo sapiens, UniProt P30530); test: Inhibition of N-terminal His-tagged recombinant human AXL (473 to end amino acids) expressed by baculovirus in Sf9 cells using axltide substrate and ATP by ADP-Glo luminescence assay
T1 sequence (P30530 whole entry): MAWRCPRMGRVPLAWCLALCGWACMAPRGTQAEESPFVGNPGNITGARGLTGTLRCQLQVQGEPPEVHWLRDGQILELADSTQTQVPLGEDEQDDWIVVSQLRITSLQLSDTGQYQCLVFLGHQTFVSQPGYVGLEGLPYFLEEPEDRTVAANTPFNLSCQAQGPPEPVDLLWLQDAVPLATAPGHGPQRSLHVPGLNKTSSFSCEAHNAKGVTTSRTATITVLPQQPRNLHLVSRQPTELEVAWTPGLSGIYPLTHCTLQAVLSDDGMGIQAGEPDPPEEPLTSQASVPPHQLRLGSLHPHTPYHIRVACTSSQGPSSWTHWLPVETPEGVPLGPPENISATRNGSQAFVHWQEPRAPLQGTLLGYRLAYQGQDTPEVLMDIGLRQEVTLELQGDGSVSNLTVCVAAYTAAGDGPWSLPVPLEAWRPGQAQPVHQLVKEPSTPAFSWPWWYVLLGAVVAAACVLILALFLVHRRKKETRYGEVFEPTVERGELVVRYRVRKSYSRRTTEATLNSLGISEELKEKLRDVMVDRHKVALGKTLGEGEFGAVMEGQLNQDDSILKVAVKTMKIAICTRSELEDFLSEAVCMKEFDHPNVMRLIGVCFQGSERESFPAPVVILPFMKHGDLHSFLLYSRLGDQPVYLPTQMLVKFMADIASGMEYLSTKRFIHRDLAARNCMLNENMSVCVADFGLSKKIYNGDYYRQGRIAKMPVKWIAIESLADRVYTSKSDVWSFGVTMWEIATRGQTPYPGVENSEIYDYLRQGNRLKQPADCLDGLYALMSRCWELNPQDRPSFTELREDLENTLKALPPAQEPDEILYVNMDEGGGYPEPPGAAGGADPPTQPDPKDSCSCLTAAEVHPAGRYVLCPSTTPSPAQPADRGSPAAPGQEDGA

A549 = test: Antiproliferative activity against human A549 cells after 2 days by spectrophotometric analysis; type: functional; conditions: A549, 48 h
HeLa = test: Antiproliferative activity against human HeLa cells after 2 days by spectrophotometric analysis; type: functional; conditions: 48 h; summary of the method: as §1
U-87 MG = test: Antiproliferative activity against human U87MG cells after 2 days by spectrophotometric analysis; type: functional, U-87MG ATCC; conditions: 48 h
HepG2 = test: Antiproliferative activity against human HepG2 cells after 2 days by spectrophotometric analysis; type: functional; conditions: HepG2, 48 h

Compound | GI50 (OVCAR-3) [µM] | IC50 [1] [µM] | GI50 (A549) [µM] | GI50 (HeLa) [µM] | GI50 (U-87 MG) [µM] | GI50 (HepG2) [µM]
CN(c1cccc2c1CN(c1nc(Nc3ccc(Nc4ccccc4)cc3)ncc1C(F)(F)F)C2)S(C)(=O)=O | > 50 | > 20 | 6.2 | 7.3 | 29.8 | 8.6
Cc1cc(F)ccc1Nc1ncc(C(F)(F)F)c(N2Cc3cccc(N(C)S(C)(=O)=O)c3C2)n1 | > 30 |  | > 30 | 6.5 | > 30 | 16.8
CN(c1cccc2c1CN(c1nc(Nc3ccccc3N3CCOCC3)ncc1C(F)(F)F)C2)S(C)(=O)=O | > 50 | > 20 | > 30 | 23.9 | > 30 | > 30
Cc1cc(C)cc(Nc2ncc(C(F)(F)F)c(N3Cc4cccc(N(C)S(C)(=O)=O)c4C3)n2)c1 | > 30 | > 20 | > 30 | > 30 | > 30 | > 30
COc1cc(Nc2ncc(C(F)(F)F)c(N3Cc4cccc(N(C)S(C)(=O)=O)c4C3)n2)cc(C(F)(F)F)c1 | > 30 |  | > 30 | 5.1 | > 30 | 22.1
CN(c1cccc2c1CN(c1nc(Nc3cccc(Oc4ccccc4)c3)ncc1C(F)(F)F)C2)S(C)(=O)=O | 24.9 |  | 19 | 4.3 | 19.5 | 23
CN(c1cccc2c1CN(c1nc(Nc3ccc(Cl)c(C(F)(F)F)c3)ncc1C(F)(F)F)C2)S(C)(=O)=O | > 50 | > 20 | 15.2 | 11.1 | > 30 | 16
Cc1cc(Cl)ccc1Nc1ncc(C(F)(F)F)c(N2Cc3cccc(N(C)S(C)(=O)=O)c3C2)n1 | > 30 | > 20 | 25.5 | 17.4 | 28.3 | 19.6
CN(c1ncccc1CNc1nc(Nc2ccc3c(c2)CC(=O)N3)ncc1C(F)(F)F)S(C)(=O)=O | 1.8 |  | 2.1 | 1.7 | 3.7 | 1.2
Cc1ccc(Nc2ncc(C(F)(F)F)c(N3Cc4cccc(N(C)S(C)(=O)=O)c4C3)n2)cc1C | > 30 | > 20 | > 30 | > 30 | > 30 | > 30
CN(c1cccc2c1CN(c1nc(Nc3cc(Cl)cc(C(F)(F)F)c3)ncc1C(F)(F)F)C2)S(C)(=O)=O | 21.5 | > 30 | 6.7 | 4.3 | 5.5 | 9.9
COc1ccc(C(F)(F)F)cc1Nc1ncc(C(F)(F)F)c(N2Cc3cccc(N(C)S(C)(=O)=O)c3C2)n1 | > 30 | > 20 | > 30 | 17.2 | > 30 | > 30
